Data: ChEMBL document CHEMBL4393666, “Synthesis and Anti-HCV Activities of 4'-Fluoro-2'-Substituted Uridine Triphosphates and Nucleotide Prodrugs: Discovery of 4'-Fluoro-2'- C-methyluridine 5'-Phosphoramidate Prodrug (AL-335) for the Treatment of Hepatitis C Infection” (J Med Chem, 2019)

Columns and labels:
[1] = Drug metabolism in human hepatocytes assessed as 2a-TP formation per million cells at 50 uM after 24 hrs by LC-MS/MS analysis; type: ADME, cell-based, Hepatocyte
Summary of the method: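 Primary human hepatocytes, 1.5-2 million cells/well, in Williams E medium, acclimated >18 h. Incubated with compound at 50 μM extracellular for 24 h at 37°C, 5% CO2. Washed with cold saline, methanol/water lysis, NTP measured by LC-MS/MS per million cells.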

[2] = Drug metabolism in human HuH7 cells assessed as 2a-TP formation per million cells at 50 uM after 24 hrs by LC-MS/MS analysis; type: ADME, cell-based; settings: huh-7, 24 h
Summary of the method: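 Huh-7 cells in 6-well plates, DMEM with 10% FBS and G418, incubated with compound at 50 μM extracellular for 24 h at 37°C, 5% CO2. Washed with cold 0.9% NaCl, lysed in 70% methanol. Intracellular NTP by LC-MS/MS against cell-matrix calibrants, internal standard N6-benzoyladenine; expressed per million cells.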

[3] = Cytotoxicity against human HepG2 cells treated for 8 days measured post-last dose by Celltiter-glo luminescent assay; type: cell-based
Summary of the method: (§1)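 Cells at 1×10^5/well on collagen I, first kept 8 days in recommended medium without drug. Then compound exposure for 8 days, refed every other day. Viability by CellTiter-Glo luminescence; CC50 by curve fitting.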

[4] = Drug metabolism in human primary hepatocytes assessed as 2a-TP formation after 24 hrs by LC-MS/MS analysis
[5] = test system: Hepatitis C virus; assay: Antiviral activity against HCV genotype 1b con1 subgenomic replicon expressing NS5B measured after 3 days by bright-glo luciferase reporter gene assay; type: functional, organism-based, Hepacivirus hominis; settings: subtype 1b con1, 72 h
Summary of the method: (§2)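 Chimeric replicons carrying the NS5B of each genotype (1a H77, 1b Con1, 2b ADQ73660, 3a NZL1, 4a ABD75829). Firefly luciferase is driven by the poliovirus IRES and the HCV nonstructural genes by the EMCV IRES. Transiently transfected into Lunet cells, 10,000 cells/well. 3-fold serial dilutions, 0.5% DMSO final, 3 days. Read-out: firefly luciferase (Bright-Glo).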

[6] = Cytotoxicity against human A549 cells treated for 8 days measured post-last dose by Celltiter-glo luminescent assay; type: cell-based; summary of the method: as §1
[7] = test system: Hepatitis C virus; assay: Antiviral activity against HCV genotype 3a NZL1 subgenomic replicon expressing NS5B measured after 3 days by bright-glo luciferase reporter gene assay; type: functional, organism-based, Hepacivirus hominis; settings: subtype 3a NZL1, 72 h; summary of the method: as §2
[8] = test system: Hepatitis C virus; assay: Antiviral activity against HCV genotype 1 infected in human assessed as reduction in viral infection at 800 mg, qd measured after 6 weeks in presence of odalasvir/simeprevir relative to control; type: functional, Hepacivirus hominis; parameters: scale not given: the % may be the effect or the level left
[9] = Cytotoxicity against human HuH7 cells infected with HCV con1 subgenomic replicon assessed as reduction in cell viability measured after 3 days by CellTiter-blue cell viability assay; type: cell-based, Huh-7
Summary of the method: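 Con1 replicon Huh-7 cells treated as for the replicon assay (DMEM, 2% FBS, 0.5% DMSO, no G418, 37°C) for 3 days. Viability by CellTiter-Blue; CC50 by curve fitting.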

[10] = Drug metabolism in human primary hepatocytes assessed as 2a-TP formation at 10 uM after 6 to 24 hrs by LC-MS/MS analysis
[11] = test system: Hepatitis C virus; assay: Antiviral activity against HCV genotype 2b subgenomic replicon expressing NS5B measured after 3 days by bright-glo luciferase reporter gene assay; type: functional, organism-based, Hepacivirus hominis; settings: subtype 2b, 72 h; summary of the method: as §2
[12] = test system: Hepatitis C virus; assay: Antiviral activity against HCV genotype 4a subgenomic replicon expressing NS5B measured after 3 days by bright-glo luciferase reporter gene assay; type: functional, organism-based, Hepacivirus hominis; settings: subtype 4a, 72 h; summary of the method: as §2
[13] = Drug metabolism in Beagle dog liver assessed as 2a-TP level at 9.87 mg/kg, po administered as single dose measured at 4 hrs by LC-MS/MS analysis; type: ADME, organism-based, Canis lupus familiaris; settings: in vivo
Summary of the method: (§3)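 Male non-naïve beagle dogs fasted overnight, single oral dose of 9.87 mg/kg (5 mg/kg parent nucleoside equivalent) as a solution in 40% PEG400/water. Liver extracts analysed for NTP by LC-MS/MS against liver-homogenate calibrants. N=2 at 4 h, N=3 at 12 and 24 h.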

[14] = Cytotoxicity against human MT4 cells treated for 8 days measured post-last dose by Celltiter-glo luminescent assay; type: cell-based; summary of the method: as §1
[15] = Drug metabolism in Beagle dog liver assessed as 2a-TP level at 9.87 mg/kg, po administered as single dose measured at 24 hrs by LC-MS/MS analysis; type: ADME, organism-based, Canis lupus familiaris; settings: in vivo; summary of the method: as §3
[16] = Cytotoxicity against human HeLa cells treated for 8 days measured post-last dose by Celltiter-glo luminescent assay; type: cell-based; summary of the method: as §1
[17] = Drug metabolism in Beagle dog liver assessed as 2a-TP level at 9.87 mg/kg, po administered as single dose measured at 12 hrs by LC-MS/MS analysis; type: ADME, organism-based, Canis lupus familiaris; settings: in vivo; summary of the method: as §3
[18] = Cytotoxicity against human HuH7 cells treated for 8 days measured post-last dose by Celltiter-glo luminescent assay; type: cell-based, Huh-7; summary of the method: as §1
[19] = Cytotoxicity against human U937 cells treated for 8 days measured post-last dose by Celltiter-glo luminescent assay; type: cell-based, U-937; summary of the method: as §1
[20] = test system: Hepatitis C virus; assay: Antiviral activity against HCV con1 subgenomic replicon infected in human HuH7 cells assessed as reduction in viral RNA replication by qRT-PCR analysis; type: functional, organism-based, Hepacivirus hominis; settings: isolate Con1, Huh-7
Summary of the method: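 Con1 subgenomic replicon Huh-7 cells (neomycin selection, kept in DMEM/10% FBS with 0.25 mg/ml G418) treated with compounds in DMEM, 2% FBS, 0.5% DMSO, no G418, at 37°C. Total RNA extracted; HCV RNA copy number by multiplex Taqman QRT-PCR. EC50/EC90 by 4-parameter curve fit; EC50 is the mean of ≥2 independent runs.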

[21] = test system: Hepatitis C virus; assay: Antiviral activity against HCV genotype 1a H77 expressing NS5B measured after 3 days by bright-glo luciferase reporter gene assay; type: functional, organism-based, Hepacivirus hominis; settings: subtype 1a H77, 72 h; summary of the method: as §2

CC(C)OC(=O)[C@H](C)N[P@](=O)(OC[C@@]1(F)O[C@@H](n2ccc(=O)[nH]c2=O)[C@](C)(O)[C@@H]1O)Oc1ccccc1 [ADAFOSBUVIR]
Drug metabolism [1]: 3540 pmol | Drug metabolism [2]: 5695 pmol | CC50 at 192 h [3]: > 100000 nM | Drug metabolism [4]: Dose-dependent effect | EC50 [5]: 40 nM | CC50 at 192 h [6]: > 100000 nM | EC50 [7]: 60 nM | Activity [8]: 100% | CC50 at 72 h [9]: > 99000 nM | Drug metabolism [10]: Metabolite_Detected | EC50 [11]: 40 nM | EC50 [12]: 60 nM | Drug metabolism [13]: 23.19 µM | CC50 at 192 h [14]: > 100000 nM | Drug metabolism [15]: 29.991 µM | CC50 at 192 h [16]: > 100000 nM | Drug metabolism [17]: 35.222 µM | CC50 at 192 h [18]: 96100 nM | CC50 at 192 h [19]: > 100000 nM | EC50 [20]: 70 nM | EC50 [21]: 60 nM
